In the library only some 0.6% were active in any assay of this set; here they are far more common.
PMI activator – increases human mannose-6-phosphate isomerase activity; purified human PMI, coupled resazurin fluorescence, 20 min; hits give high values; 1 = vehicle control, 0 substrate-free wells; activation factor at 20 µM; actives 0.005% (n = 190,000);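 active = activation factor of 2 or more at 20 µM, relative to plate controls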
TNAP inh noacc – blocks human TNAP activity with no phosphate acceptor present | P05186 | purified TNAP, CDP-star luminescence, 30 min | inhibition, % at 20 µM | actives 0.26% (n = 200,000);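 active = tissue-nonspecific alkaline phosphatase inhibition above about 50% at 20 µM in the single-dose screen, limit read from the data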
Target sequence (P05186 whole entry, looked up): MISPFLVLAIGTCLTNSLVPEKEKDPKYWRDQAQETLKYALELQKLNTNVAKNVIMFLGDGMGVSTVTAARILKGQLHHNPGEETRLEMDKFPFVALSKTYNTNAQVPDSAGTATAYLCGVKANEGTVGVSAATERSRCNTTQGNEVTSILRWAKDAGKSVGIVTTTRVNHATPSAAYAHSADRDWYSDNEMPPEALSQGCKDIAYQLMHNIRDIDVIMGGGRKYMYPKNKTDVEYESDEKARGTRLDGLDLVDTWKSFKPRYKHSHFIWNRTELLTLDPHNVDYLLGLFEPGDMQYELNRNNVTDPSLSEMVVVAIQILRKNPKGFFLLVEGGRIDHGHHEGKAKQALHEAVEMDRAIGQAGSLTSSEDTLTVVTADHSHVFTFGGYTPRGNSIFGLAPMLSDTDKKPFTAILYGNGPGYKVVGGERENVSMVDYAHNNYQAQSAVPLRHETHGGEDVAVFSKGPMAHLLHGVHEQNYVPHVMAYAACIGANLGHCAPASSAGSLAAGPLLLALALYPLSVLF
TNAP act hi DEA – increases human TNAP activity under high phosphate acceptor concentration | purified TNAP, CDP-star luminescence, 1 M DEA, 30 min; hits give high values; 0 = EDTA background, 1 = DMSO-only activity | activation factor at 20 µM | 200,000 tested, under 10 active;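 active = activation factor at least 2 at 20 µM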
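system = human TNAP | amount = enzyme diluted 1/800 final | reagent = 100 µM CDP-star substrate | signal = luminescent substrate turnover signal | dosing = one dose, 20 µM | benchmarks = EDTA negative control, DMSO positive control | measure = activation factor | timing = 30 min reaction, room temperature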
PMI act hi M6P – PMI (human) activation, high substrate; P34949; coupled PMI enzyme assay, resazurin fluorescence, 20 min; hits give high values; 1 = untreated enzyme, 0 = substrate-free blank; activation factor at 20 µM; actives 0.34% (n = 190,000);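 active = activation factor of 2 or more at 20 µM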
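Material: human phosphomannose isomerase with PGI, G6PDH, diaphorase coupling enzymes. Quantity: 15 ng/mL PMI. Medium: HEPES pH 7.4 buffer with MgCl2 and Tween-20. Reagent: Near-saturating mannose-6-phosphate, 1.0 mM. Compound: 20 µM single dose. Times: enzyme reaction with compound 20 min at room temperature. Detection: resorufin fluorescence at Ex 544/Em 590 nm.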
TNAP inh hi DEA – inhibitors of human TNAP at high phosphate acceptor concentration; P05186; purified TNAP, CDP-star luminescence, 1 M DEA; inhibition, % at 20 µM; actives 0.03% (n = 200,000); AID 1135;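 active = over 50% inhibition of tissue-nonspecific alkaline phosphatase at 20 µM in the single-dose screen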
Of the large screens only hits and unclear results are named; the others gave an inactive call.

CCOC(=O)c1sc(NC(=O)CSc2n[nH]c(-c3ccc(Cl)cc3Cl)n2)c(C#N)c1C	TNAP inh noacc 96
CCCCOc1ccc(-c2nc(SCC(N)=O)n[nH]2)cc1	none
O=C(O)/C=C/c1ccc(O)c(O)c1	TNAP inh noacc 55
Cc1ccc(N2C(=O)c3cccc4cccc(c34)C2=O)cc1	none
O=C(Nc1nc(-c2ccccn2)cs1)c1cc(Cl)ccc1[N+](=O)[O-]	none
CC(C)(C)C1CCC2(CC1)NC(=S)N(c1ccccc1)N2 (configuration not stated)	PMI act hi M6P 2.8
CCCCCCCC(=O)N/N=C(/C)c1c(O)cc(C)oc1=O	none
Cc1nn(-c2ccccc2)c(C)c1/C=N/NC(=O)c1cc(-c2ccc(Br)s2)[nH]n1	none
Fc1cccc(NC(=S)NNc2c3ccccc3nc3ccccc23)c1	PMI act hi M6P 2.1
CSc1ccc(CN(C)Cc2nc3cc(C(F)(F)F)ccc3c(=O)[nH]2)cc1	none
COc1ccc(-c2[nH]ncc2CN2CCCCCCC2)c(OC)c1	none
COc1ccccc1N1CCN(CCCC(=O)c2ccc(F)cc2)CC1	none
NS(=O)(=O)c1ccc(NC(=O)COc2ncnc3c2cnn3-c2ccccc2)cc1	none
Cc1ccc2c(c1)nc(NCCO)n2C	none
O=[N+]([O-])c1cccnc1N1CCC(c2cc(-c3ccc(Cl)cc3Cl)n[nH]2)CC1	TNAP inh noacc 79
NC(N)=NC1=NC(=O)C(Cc2ccccc2)S1 (configuration not stated)	none (no result: PMI activator, PMI act hi M6P)
Cc1cc([N+](=O)[O-])nn1CCC(=O)Nc1nccs1	none
CCOCCCNC(=S)NCCCNc1nc2cc3c(cc2cc1C#N)OCO3	PMI act hi M6P 2.2
COc1ccc(C(=O)NCc2nnc(SCC(=O)N3CCOCC3)o2)cc1OC	none
COC(=O)C1=NN(N=O)C2(CC(=O)N(c3cc(C)cc(C)c3)C2=O)C1 (configuration not stated)	PMI act hi M6P 2
CCN(CC)c1ccc(N2C(=O)CSC2=S)cc1	TNAP inh noacc 57.0 (no result: PMI activator, PMI act hi M6P)
C/C(=N/Nc1ccc(F)cc1)c1ccc(Cl)s1	PMI act hi M6P 2.3
Cc1ccc2c(c1)/C(=N/N1C(=O)c3ccccc3C1=O)C(=O)N2	none
CCCNC(=O)OCc1cccnc1Sc1ccc(C)cc1	none
CCOC(=O)C1(CCCc2ccccc2)CCN(C2CCN(C(C)=O)CC2)CC1	none
O=C(Cc1ccccc1)NCCSC1CCCCC1	none
COc1ccc(C(=O)c2ccccc2)cc1	none
CCCCc1nc(SCC(=O)Nc2cc(C)on2)n[nH]1	TNAP inh noacc 57
Cc1nn(-c2ccccc2)c(C)c1/C=N/NC(=O)c1cccs1	none
Cc1cc(=O)oc2cc(OCC(=O)N/N=C/c3cc([N+](=O)[O-])ccc3O)ccc12	TNAP inh noacc 89
O=C(CSc1ccccc1C(=O)O)c1ccc([N+](=O)[O-])cc1	PMI act hi M6P 2.2
CC(C)Cc1cc(C(=O)N2CCC(N3CCC(C(=O)N4CCOCC4)CC3)CC2)n[nH]1	TNAP inh noacc 88
c1ccc(CSc2ccc(-c3ccccn3)nn2)nc1	TNAP inh noacc 54.5
CCN(CC)c1ccc(/C=N/NC(=O)c2ccc([N+](=O)[O-])cc2)cc1	none
O=C(O)Cc1ccc(C(=O)c2ccccc2)s1	none
COc1cccc(C2CC(c3cccs3)=NN2S(C)(=O)=O)c1 (configuration not stated)	none
CCOC(=O)C1(C)/C(=N/Nc2cccc(Cl)c2)C(=O)C(=O)N1c1ccccc1 (configuration not stated)	PMI act hi M6P 2.3
CN1c2ccsc2/C(=N/NC(=O)c2c(F)cccc2F)CS1(=O)=O	none
Oc1ccc(-c2[nH]nc(-c3ccccc3)c2-c2nc3ccccc3[nH]2)cc1	none
Cc1ccc(-c2nnn(CC(=O)Nc3nnc(C(C)C)s3)n2)cc1	none
Cc1nn(-c2ccccc2)c(C)c1/C=N/NC(=O)c1cc(-c2ccc(Cl)s2)[nH]n1	TNAP inh noacc 67.3
Cc1c(-c2ccccc2)n[nH]c1C(=O)NN	TNAP inh noacc 82
CC(C)(C)C1CCC2(CC1)SCC(=O)N2c1ccccc1 (configuration not stated)	none
COCCNC(=S)NCCCNc1nc2cc3c(cc2cc1C#N)OCO3	none
COc1ccc(-c2cc(N3C(=O)Nc4ccccc4N3O)n[nH]2)cc1	TNAP inh noacc 75.4
C/C(=N\Nc1nc(-c2ccccc2)cs1)c1cccs1	PMI act hi M6P 2.2
COc1ccc(Cc2nn3c(-c4ccccc4OC)nnc3s2)cc1	TNAP inh noacc 59
NS(=O)(=O)c1cccnc1Nc1cccc(Cl)c1Cl	TNAP inh hi DEA 50.3
Cc1cc(C)c(S(=O)(=O)Nc2ccc(O)c(Sc3ncn[nH]3)c2)c(C)c1	TNAP inh noacc 72
O=C(NCc1cc(Br)cc(Br)c1OC(=O)c1ccccc1[N+](=O)[O-])c1ccccc1	none
O=C(CSc1ncn[nH]1)NCCC(c1ccccc1)c1ccccc1	TNAP inh noacc 55, TNAP inh hi DEA 51
COC1=C(c2ccccc2)C(=O)c2ccccc2C1=O	PMI activator 2
CCn1c(C)c(P(c2ccccc2)c2ccccc2)[n+]2ccccc12	none
CC1CC2(CC(C)(C(=O)CSc3n[nH]c(-c4ccccc4Cl)n3)OC2=O)C(=O)O1 (configuration not stated)	TNAP inh noacc 53
O=[N+]([O-])c1cccc(/C=N/NS(=O)(=O)c2ccccc2)c1	none
COCCN=C1Sc2nc3ccc(C)cc3cc2CN1Cc1ccco1	PMI act hi M6P 2.1
O=C(C1=C[C@@H]2[C@H]3C(=O)N(c4cccc(Cl)c4)C(=O)[C@H]3[C@@H](C(=O)c3ccc(Cl)cc3)N2C=C1)c1ccccc1	PMI act hi M6P 2.2
CCN1CCN(CC(=O)c2ccc(OC)cc2)CC1	none
CC1(C)CC(=O)C/C(=N\NC(=O)C2CC23CCC3)C1 (configuration not stated)	none
CCN(CC(=O)Nc1ccc([N+](=O)[O-])cc1OC)CC(=O)NC(C)(C)C	none
COc1cc(/C=N/NC(=O)c2[nH]nc3c2CCc2ccccc2-3)ccc1O	TNAP inh noacc 65.5
CCOC(=O)Cc1cc(=O)n(-c2nc3ccccc3s2)[nH]1	PMI act hi M6P 2.4
O=C(Nc1cccc(F)c1)NC1CCN(Cc2ccccc2)CC1	none
CC(C)CSc1n[nH]c(=S)s1	none
CCN1/C(=C/C(C)=O)Sc2ccc(OC)cc21	none
C=C1c2ccccc2NC(=O)N1c1ccc(C)cc1	PMI act hi M6P 2.1
O=C1Nc2ccccc2N(O)N1c1cc(-c2ccccc2)[nH]n1	TNAP inh noacc 81.2
CCn1ccnc1CN(C)Cc1cn[nH]c1-c1ccc(F)cc1F	TNAP inh noacc 85
CC(C#N)(Nc1ccc(Cl)cc1)c1cccnc1 (configuration not stated)	none
Cc1nn(C(=O)CCCn2cc([N+](=O)[O-])cn2)c(C)c1Cl	none

Compound activity: PubChem BioAssay, Sanford-Burnham Center for Chemical Genomics
